Data from publication PMC6133080 (European Journal of Drug Metabolism and Pharmacokinetics, 2018).
Read-outs that look alike come from different tables or passages of the source.

What was measured:
[1] = Ketoconazole study: safety and tolerability; assay type: in vivo, human; conditions: for Subjects with abdominal pain upper / Subjects with any AE (s) / Subjects with back pain / Subjects with dizziness / Subjects with dry mouth / Subjects with excoriation / Subjects with fatigue / Subjects with headache / Subjects with nasopharyngitis / Subjects with ocular hyperemia / Subjects with puncture site induration / Subjects with puncture site pain: nintedanib 50 mg single dose, ketoconazole 400 mg once daily for 3 days
Method in brief: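 Healthy subjects in an open-label 2-way crossover with randomized sequences. The pilot period had 8 subjects and the main period 26 further subjects. Nintedanib 50 mg was given alone and after ketoconazole 400 mg once daily for 3 days (1 h after the last dose in the pilot), with ≥14 days between nintedanib doses. AEs from one drug intake to the next, washout included, were assigned to that treatment period (nintedanib, ketoconazole, or both). Labs, vital signs, 12-lead ECG and physical exam were also recorded.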

[2] = test system: esterases; conditions: in vitro; cited from earlier work
[3] = cited from earlier work
[4] = assay type: in vivo, human
Method in brief: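 Open-label, fixed-sequence, two-period study in 26 healthy subjects. A single oral 150 mg dose was given alone, then the morning after the last of 7 daily oral 600 mg co-drug doses. Doses were ≥14 days apart. Plasma sampled pre-dose to 72 h and assayed by LC-MS/MS. Cmax observed; AUC by linear-up/log-down trapezoidal rule; log values analysed by ANOVA (treatment fixed, subject random), giving geometric mean ratios with 90% CIs.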

[5] = Rifampicin study: safety and tolerability; assay type: in vivo, human; conditions: for Subjects with any AE (s) / Subjects with chromaturia / Subjects with cough / Subjects with dermatitis contact / Subjects with diarrhea / Subjects with dizziness / Subjects with dysphagia / Subjects with eye pain / Subjects with fatigue / Subjects with feces discolored / Subjects with feeling hot / Subjects with flatulence / Subjects with headache / Subjects with influenza / Subjects with laceration / Subjects with nausea / Subjects with night sweats / Subjects with oropharyngeal pain / Subjects with pollakiuria / Subjects with rhinitis / Subjects with vessel puncture site paresthesia: nintedanib 150 mg single dose, rifampicin 600 mg once daily for 7 days
Method in brief: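 26 healthy subjects in an open-label, two-period, fixed-sequence design. A single oral nintedanib 150 mg dose was given alone, then again the morning after the last oral rifampicin 600 mg once-daily dose (7 days), with ≥14 days between nintedanib doses. AEs within 72 h of each nintedanib dose were assigned to that period. AEs later than 72 h after nintedanib alone and before rifampicin started were counted as washout. Labs, vital signs, 12-lead ECG and physical exam were also assessed.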

[6] = test system: CYP; conditions: in vitro; cited from earlier work
[7] = assay type: in vivo, human; remark: listed apart in the source
[8] = test system: p-glycoprotein (P-gp); conditions: cited from earlier work
[9] = co-administration with rifampicin
[10] = test nintedanib 150 mg + rifampicin 600 mg vs reference nintedanib 150 mg
[11] = single dose of nintedanib alone and with rifampicin
[12] = single dose of nintedanib alone and with ketoconazole
[13] = co-administration with ketoconazole
[14] = test nintedanib 50 mg + ketoconazole 400 mg vs reference nintedanib 50 mg

Question: For `CC(=O)N1CCN(c2ccc(OCC3COC(Cn4ccnc4)(c4ccc(Cl)cc4Cl)O3)cc2)CC1` (centres unmarked) [Ketoconazole], which “Subjects with abdominal pain upper” value [1] is on record?
Answer: 1 (2.9) n (%)

Question: What about the “Subjects with any AE (s)” value [1] of the same compound?
Answer: 3 (8.8) n (%)

Question: And the “Subjects with back pain” value [1]?
Answer: 0 n (%)

Question: What about the Subjects with dizziness [1] of the same compound?
Answer: 0 n (%)

Question: What about the “Subjects with dry mouth” value [1] of the same compound?
Answer: 1 (2.9) n (%)

Question: What about the Subjects with excoriation [1] of the same compound?
Answer: 0 n (%)

Question: And the Subjects with fatigue [1]?
Answer: 0 n (%)

Question: And the Subjects with headache [1]?
Answer: 2 (5.9) n (%)

Question: And the Subjects with nasopharyngitis [1]?
Answer: 0 n (%)

Question: And the “Subjects with ocular hyperemia” value [1]?
Answer: 0 n (%)

Question: And the “Subjects with puncture site induration” value [1]?
Answer: 0 n (%)

Question: What about the “Subjects with puncture site pain” value [1] of the same compound?
Answer: 0 n (%)

Question: Which “Share of ester cleavage” value [2] does the source give for `COC(=O)c1ccc2c(c1)NC(=O)/C2=C(\Nc1ccc(N(C)C(=O)CN2CCN(C)CC2)cc1)c1ccccc1` [Nintedanib] here?
Answer: about 25%

Question: And the Terminal half-life [3]?
Answer: 10 to 15 h

Question: And the Volume of distribution ([3]; geometric mean)?
Answer: 1050 L

Question: What about the Percentage absorbed ([3]; nintedanib 100 mg in healthy volunteers, estimated) of the same compound?
Answer: 23%

Question: And the Absolute bioavailability ([3]; nintedanib 100 mg in healthy volunteers)?
Answer: approximately 5%

Question: And the “Time to maximum plasma concentration” value ([3]; oral administration)?
Answer: 2 to 4 h

Question: What about the “Time to steady state” value ([3]; oral dosing) of the same compound?
Answer: ≤ 7 days

Question: And the “Effect on tmax and t½ of nintedanib” value ([4]; co-administration of rifampicin)?
Answer: unaffected

Question: And the “Reduction of exposure to nintedanib based on AUC” value [4, 9]?
Answer: about 50%

Question: And the “Reduction of exposure to nintedanib based on Cmax” value [4, 9]?
Answer: ~60%

Question: What about the Tmax ([4]; human, plasma, oral) of the same compound?
Answer: 4 h

Question: What about the half-life ([4]; human, plasma, oral) of the same compound?
Answer: 23.4 h

Question: And the AUC(0-inf) ([4]; human, plasma, po, 150 mg)?
Answer: 183 ng·h/mL

Question: And the AUC(0-t) ([4]; human, plasma, po, 150 mg)?
Answer: 173 ng·h/mL

Question: And the Cmax ([4]; human, plasma, po, 150 mg)?
Answer: 22.1 ng/mL

Question: What about the half-life ([4]; human, plasma, po, 150 mg) of the same compound?
Answer: 22.5 h

Question: And the “Relative bioavailability, GMR (90% CI) of AUC0–tz” value [4, 10]?
Answer: 50.0 (46.9–53.3) %

Question: And the “Relative bioavailability, GMR (90% CI) of AUC0–∞” value [4, 10]?
Answer: 50.1 (47.2–53.3) %

Question: What about the “Relative bioavailability, GMR (90% CI) of Cmax” value [4, 10] of the same compound?
Answer: 59.8 (53.8–66.4) %

Question: What about the “Subjects with any AE (s)” value [5] of the same compound?
Answer: 5 (19.2) n (%)

Question: And the Subjects with chromaturia [5]?
Answer: 0 n (%)

Question: What about the Subjects with cough [5] of the same compound?
Answer: 0 n (%)

Question: What about the “Subjects with dermatitis contact” value [5] of the same compound?
Answer: 0 n (%)

Question: What about the Subjects with diarrhea [5] of the same compound?
Answer: 5 (19.2) n (%)

Question: And the Subjects with dizziness [5]?
Answer: 0 n (%)

Question: What about the Subjects with dysphagia [5] of the same compound?
Answer: 0 n (%)

Question: And the “Subjects with eye pain” value [5]?
Answer: 0 n (%)

Question: And the Subjects with fatigue [5]?
Answer: 0 n (%)

Question: What about the “Subjects with feces discolored” value [5] of the same compound?
Answer: 0 n (%)

Question: And the “Subjects with feeling hot” value [5]?
Answer: 0 n (%)

Question: And the Subjects with flatulence [5]?
Answer: 0 n (%)

Question: What about the Subjects with headache [5] of the same compound?
Answer: 1 (3.8) n (%)

Question: What about the Subjects with influenza [5] of the same compound?
Answer: 0 n (%)

Question: And the Subjects with laceration [5]?
Answer: 0 n (%)

Question: What about the Subjects with nausea [5] of the same compound?
Answer: 0 n (%)

Question: And the “Subjects with night sweats” value [5]?
Answer: 0 n (%)

Question: And the “Subjects with oropharyngeal pain” value [5]?
Answer: 0 n (%)

Question: What about the Subjects with pollakiuria [5] of the same compound?
Answer: 0 n (%)

Question: And the Subjects with rhinitis [5]?
Answer: 0 n (%)

Question: And the “Subjects with vessel puncture site paresthesia” value [5]?
Answer: 0 n (%)

Question: And the “Serious AEs” value [5, 11]?
Answer: No serious AEs

Question: What about the Tolerability [5, 11] of the same compound?
Answer: well tolerated

Question: What about the “Share of CYP-dependent metabolism” value [6] of the same compound?
Answer: about 5%

Question: And the “Subjects with abdominal pain upper” value [1]?
Answer: 0 n (%)

Question: And the “Subjects with any AE (s)” value [1]?
Answer: 8 (25.8) n (%)

Question: And the “Subjects with back pain” value [1]?
Answer: 0 n (%)

Question: And the Subjects with dizziness [1]?
Answer: 1 (3.2) n (%)

Question: What about the “Subjects with dry mouth” value [1] of the same compound?
Answer: 0 n (%)

Question: What about the Subjects with excoriation [1] of the same compound?
Answer: 0 n (%)

Question: And the Subjects with fatigue [1]?
Answer: 1 (3.2) n (%)

Question: What about the Subjects with headache [1] of the same compound?
Answer: 5 (16.1) n (%)

Question: What about the Subjects with nasopharyngitis [1] of the same compound?
Answer: 2 (6.5) n (%)

Question: What about the “Subjects with ocular hyperemia” value [1] of the same compound?
Answer: 1 (3.2) n (%)

Question: What about the “Subjects with puncture site induration” value [1] of the same compound?
Answer: 0 n (%)

Question: What about the “Subjects with puncture site pain” value [1] of the same compound?
Answer: 0 n (%)

Question: What about the “Serious AEs” value [1, 12] of the same compound?
Answer: No serious AEs

Question: What about the Tolerability [1, 12] of the same compound?
Answer: well tolerated

Question: What about the “Effect on tmax and t½ of nintedanib” value ([7]; co-administration of ketoconazole) of the same compound?
Answer: unaffected

Question: And the “Increase in exposure to nintedanib based on AUC” value [7, 13]?
Answer: about 1.6 fold

Question: And the “Increase in exposure to nintedanib based on Cmax” value [7, 13]?
Answer: ~1.7 fold

Question: What about the Tmax ([7]; human, plasma, oral) of the same compound?
Answer: 3 h

Question: And the half-life ([7]; human, plasma, oral)?
Answer: 15.6 h

Question: What about the AUC(0-inf) ([7]; human, plasma, po, 50 mg) of the same compound?
Answer: 38.6 ng·h/mL

Question: And the AUC(0-t) ([7]; human, plasma, po, 50 mg)?
Answer: 35.7 ng·h/mL

Question: And the Cmax ([7]; human, plasma, po, 50 mg)?
Answer: 4.19 ng/mL

Question: And the half-life ([7]; human, plasma, po, 50 mg)?
Answer: 18.1 h

Question: What about the “Exposure to nintedanib (AUC0–∞, Cmax, AUC0–tz) higher when co-administered with ketoconazole than alone” value ([7]; nintedanib 50 mg, ketoconazole 400 mg once daily for 3 days) of the same compound?
Answer: 1.6–1.7 fold

Question: And the “Relative bioavailability, GMR (90% CI) of AUC0–tz” value [7, 14]?
Answer: 168.1 (155.3–182.0) %

Question: And the “Relative bioavailability, GMR (90% CI) of AUC0–∞” value [7, 14]?
Answer: 160.5 (148.2–173.7) %

Question: And the “Relative bioavailability, GMR (90% CI) of Cmax” value [7, 14]?
Answer: 179.6 (157.6–204.8) %

Question: What about the “Substrate for p-glycoprotein (P-gp)” value [8] of the same compound?
Answer: substrate

Question: What does the source list for `CO[C@H]1/C=C/O[C@@]2(C)Oc3c(C)c(O)c4c(O)c(c(/C=N/N5CCN(C)CC5)c(O)c4c3C2=O)NC(=O)/C(C)=C\C=C\[C@H](C)[C@H](O)[C@@H](C)[C@@H](O)[C@@H](C)[C@H](OC(C)=O)[C@@H]1C` [Rifampicin]?
Answer: Subjects with any AE (s) [5]: 25 (100) n (%); Subjects with chromaturia [5]: 25 (100) n (%); Subjects with cough [5]: 1 (4.0) n (%); Subjects with dermatitis contact [5]: 0 n (%); Subjects with diarrhea [5]: 1 (4.0) n (%); Subjects with dizziness [5]: 2 (8.0) n (%); Subjects with dysphagia [5]: 1 (4.0) n (%); Subjects with eye pain [5]: 1 (4.0) n (%); Subjects with fatigue [5]: 2 (8.0) n (%); Subjects with feces discolored [5]: 3 (12.0) n (%); Subjects with feeling hot [5]: 1 (4.0) n (%); Subjects with flatulence [5]: 2 (8.0) n (%); Subjects with headache [5]: 5 (20.0) n (%); Subjects with influenza [5]: 0 n (%); Subjects with laceration [5]: 1 (4.0) n (%); Subjects with nausea [5]: 1 (4.0) n (%); Subjects with night sweats [5]: 1 (4.0) n (%); Subjects with oropharyngeal pain [5]: 0 n (%); Subjects with pollakiuria [5]: 1 (4.0) n (%); Subjects with rhinitis [5]: 1 (4.0) n (%); Subjects with vessel puncture site paresthesia [5]: 0 n (%)
